Measured values reported in ChEMBL document CHEMBL1127860, “Design, synthesis, X-ray analysis, and dopamine receptor-modulating activity of mimics of the "C5" hydrogen-bonded conformation in the peptidomimetic 2-oxo-3(R)-[(2(S)-pyrrolidinylcarbonyl)amino]-1- pyrrolidineacetamide” (J Med Chem, 1994).

Assays:
[1] = target: D(2) dopamine receptor (Bos taurus) (UniProt P20288); experiment: Binding towards dopamine D2 receptor using [3H]spiroperidol in the absence of (Gpp(NH)p)
[2] = Ratio of Rh and RL Inhibitor constants in presence of (Gpp(NH)p)
[3] = target: D(2) dopamine receptor (Bos taurus) (UniProt P20288); experiment: Tested for the ability to enhance the binding of the dopamine D2 receptor agonist N-propylnorapomorphine (NPA) in the presence of (Gpp(NH)p)
Outline: (§1)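 High-affinity [³H]NPA (0.05 nM) binding to bovine striatal membranes, 1 h at 22 °C, then GF/B filtration. Compound at 1, 10 or 100 nM, either with 100 μM Gpp(NH)p added directly or after a 2 h, 4 °C preincubation with Gpp(NH)p and washing. Expressed as % of maximal specific binding in Gpp(NH)p-free membranes. Mean ± SEM of five experiments.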

[4] = target: D(2) dopamine receptor (Bos taurus) (UniProt P20288); experiment: Percentage of sites in high affinity form for the agonist in the absence of (Gpp(NH)p; format: functional
[5] = target: D(2) dopamine receptor (Bos taurus) (UniProt P20288); experiment: Percentage of sites in low affinity form for the agonist in the absence of (Gpp(NH)p); format: functional
[6] = target: D(2) dopamine receptor (Bos taurus) (UniProt P20288); experiment: Percentage of sites in low affinity form for the agonist in the presence of (Gpp(NH)p); format: functional
[7] = Ratio of Rh and RL Inhibitor constants in absence of (Gpp(NH)p)
[8] = target: D(2) dopamine receptor (Bos taurus) (UniProt P20288); experiment: Binding towards dopamine D2 receptor using [3H]spiroperidol in presence of (Gpp(NH)p)
[9] = target: D(2) dopamine receptor (Bos taurus) (UniProt P20288); experiment: Percentage of sites in high affinity form for the agonist in the presence of (Gpp(NH)p); format: functional
[10] = target: D(2) dopamine receptor (Bos taurus) (UniProt P20288); experiment: Tested for the ability to enhance the binding of the dopamine D2 receptor agonist N-propylnorapomorphine (NPA) in the absence of (Gpp(NH)p); outline: as §1
[11] = target: D(2) dopamine receptor (Bos taurus) (UniProt P20288)
[12] = target: D(2) dopamine receptor (Bos taurus) (UniProt P20288); remark: listed apart in the source

D(2) dopamine receptor (Bos taurus), sequence (P20288 whole entry): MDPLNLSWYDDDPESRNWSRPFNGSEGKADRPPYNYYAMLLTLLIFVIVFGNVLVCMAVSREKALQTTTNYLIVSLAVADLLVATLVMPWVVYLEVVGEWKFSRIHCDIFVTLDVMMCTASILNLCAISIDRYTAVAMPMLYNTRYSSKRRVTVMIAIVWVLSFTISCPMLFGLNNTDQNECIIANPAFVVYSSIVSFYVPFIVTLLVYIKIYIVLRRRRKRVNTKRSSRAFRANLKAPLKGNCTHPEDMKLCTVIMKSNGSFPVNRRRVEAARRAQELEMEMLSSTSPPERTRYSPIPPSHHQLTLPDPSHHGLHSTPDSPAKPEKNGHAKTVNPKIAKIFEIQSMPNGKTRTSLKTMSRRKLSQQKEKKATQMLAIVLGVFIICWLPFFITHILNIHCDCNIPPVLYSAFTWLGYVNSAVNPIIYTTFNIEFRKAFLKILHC

| KH [1] | Ratio [2] | KL [3] | RH [4] | RL [5] | RL [6] | Ratio [7] | KH [8] | RH [9] | KL [10] | KL [11] | KL [12] | SMILES |
| --- | --- | --- | --- | --- | --- | --- | --- | --- | --- | --- | --- | --- |
| 0.03 nM | 0.56 | 77 nM | 65% | 34% | 64% | 1.91 | 0.07 nM | 36% | 61 nM | – | – | CC1(C)N2CCC[C@H]2C(=O)N1[C@@H]1CCN(CC(N)=O)C1=O |
| 0.02 nM | 0.71 | – | 65% | 33% | 59% | 1.97 | 0.05 nM | 42% | – | 64 nM | 56 nM | NC(=O)CN1CC[C@@H](N2CC(=O)N3CCC[C@H]3C2=O)C1=O |
